# Screening data as filed in PubChem BioAssay.
# V1R ag counter – V1a receptor agonism, counter-screen for OXTR agonists; P37288; CHO-V1R cells, Fluo-8 calcium fluorescence, agonist mode; 0% DMSO, 100% 3 nM vasopressin; activation, % at 3 µM; hit rate 0.25% among 320,000; AID 2797;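 active = activation above the mean activation of all tested compounds plus 3 SD, per screening run, cut at about 20% in these data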;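 also: signal is peak over basal fluorescence ratio across a 100 second FLIPR read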
# Target sequence (P37288 whole entry, looked up): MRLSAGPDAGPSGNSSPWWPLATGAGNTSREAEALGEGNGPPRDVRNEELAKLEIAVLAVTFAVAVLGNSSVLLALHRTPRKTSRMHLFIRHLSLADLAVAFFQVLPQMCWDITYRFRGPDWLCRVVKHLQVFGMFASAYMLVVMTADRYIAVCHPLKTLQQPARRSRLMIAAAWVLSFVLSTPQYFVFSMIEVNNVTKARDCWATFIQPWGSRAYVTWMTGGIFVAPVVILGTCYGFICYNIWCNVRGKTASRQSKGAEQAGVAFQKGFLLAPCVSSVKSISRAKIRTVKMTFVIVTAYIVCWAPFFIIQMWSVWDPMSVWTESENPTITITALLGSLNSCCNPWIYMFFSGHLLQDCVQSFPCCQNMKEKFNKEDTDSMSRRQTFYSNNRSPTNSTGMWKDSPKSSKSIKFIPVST
# TAAR1 ag – agonists of human TAAR1. activation, % at 3 µM. Q96RJ0. CHO RD-HGA16 TAAR1, Fluo-8 calcium fluorescence; vehicle wells 0%, saturating PEA agonist 100%. hit rate 0.99% among 360,000;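 active = activation above the mean activation of all test compounds in the run plus 3 SD, cut at about 38% in these data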
#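 Benchmarks: low control DMSO, high control PEA (EC100); System: CHO RD-HGA16 cells carrying human TAAR1 plus Gα16; Detection: Fluo-8 fluorescence, 5 s baseline then 140 s kinetic read; Schedule: 17-24 h plating, Fluo-8 75 min 37 °C, 30 min RT; Read-out basis: % activation from peak over basal fluorescence ratio, DMSO-to-PEA scaled.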
# OXTR agonist – agonists of human oxytocin receptor; CHO-OTR cells, Fluo-8 calcium fluorescence; normalized: DMSO 0%, oxytocin 100%; P30559; hit rate 0.32% among 320,000; activation, % at 3 µM; AID 2435;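 active = activation above the mean of all tested compounds plus 3 SD, cutoff set per screening run, cut at about 20% in these data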;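 also: peak over basal fluorescence ratio from a 100 s FLIPR kinetic read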
# TAAR1 antagonist – human TAAR1 antagonism | Q96RJ0 | CHO RD-HGA16 TAAR1, Fluo-8 calcium fluorescence, antagonist | inhibition, % at 3 µM | hit rate 1.5% among 360,000;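 active = inhibition above a per-plate cutoff, the mean inhibition of test compounds on that plate plus 3 SD, cut at about 49% in these data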;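 also: 0% = DMSO plus EC80 beta-PEA response and 100% = DMSO alone without agonist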
#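 System: RD-HGA16 CHO cells with stable hTAAR1 and Gα16 | Probe or stimulus: EC80 β-phenethylamine stimulus | Dosing: 3 µM, single point | Times: Dye loading 75 min at 37 °C, then 30 min room temperature | Measured by: Fluo-8 calcium-sensitive fluorescence | Read-out basis: % inhibition of agonist calcium response | Replicates: n of 1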
# OXTR potentiate – human OXTR potentiation; hit rate 0.061% among 320,000; activation, % at 3 µM; P30559; CHO-OTR cells, Fluo-8 calcium fluorescence, potentiator mode; 0% = oxytocin EC15, 100% = EC100;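 active = activation above that plate's cutoff, the mean activation of tested compounds plus 3 SD, cut at about 6.6% in these data, passing the limit was not always enough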;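 also: 100% uses oxytocin at 75 nM as the full agonist control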
#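 Material: CHO-OTR cells, human receptor; compound dosing: single dose, 3.0 µM nominal final compound concentration; schedule: 6 min compound pre-incubation at room temperature, 100 s kinetic read; measured by: kinetic Fluo-8 calcium fluorescence; read-out basis: % activation vs EC15 and EC100 oxytocin; controls: EC15 oxytocin alone as 0%, 75 nM oxytocin as 100%; replicates: singlicate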
# Active calls of the source: *; / = not tested or not shown. An excerpt weighted towards active compounds, which were near 2.3% of everything screened.
SMILES,V1R ag counter,TAAR1 ag,OXTR agonist,TAAR1 antagonist,OXTR potentiate
OCCNc1nc(Nc2ccc(Br)cc2)nc2ccccc12,6,65*,7,60*,-26
COc1ccc(-c2oc3c(c2C#CC2(O)CCCCC2)C(OC(C)=O)CCC3)cc1 (stereo not drawn),/,-1,/,18,/
COc1ccc(NC(=O)COC(=O)CCCC2=NS(=O)(=O)c3ccccc3N2)cc1,1,39*,0,-16,-3
COc1ccc(-c2cc(C(=O)N(C)Cc3nc4ccccc4c(=O)[nH]3)c3ccccc3n2)cc1OC,11,11,-1,59*,-1
O=C(NC1CC2CCC1C2)c1ccco1 (stereo not drawn),-1,1,0,-8,1
Cc1ccc(NC(=O)CSc2nnc3ccc(-c4ccncc4)nn23)cc1,/,0,/,-22,/
O=C(NCc1ccccc1)c1cccc2c1C(=O)c1ccc(/C=C/c3ccccc3)cc1S2(=O)=O,2,14,3,58*,-3
Cc1cccc(NC2=C(NCCO)C(=O)c3ccccc3C2=O)c1,-1,1,-2,-3,-1
CC(C)(C)OC(=O)NCCCCCNC(=O)c1nc[nH]c1C(=O)NCc1ccc(CNC(=O)OC(C)(C)C)cc1,7,23,6,81*,-8
CCOP(=O)(c1ccccc1)c1nc(-c2ccccc2C)oc1N1CCCCC1 (stereo not drawn),1,60*,1,-12,-1
CCOc1ccc(/C=C2/SC(=O)NC2=S)cc1,5,-2,4,10,-6
CCN(CC)c1ccc2cc(C=O)c(=O)oc2c1,88*,73*,110*,36,-24
COCCCNC(=O)CN(CCc1ccccc1)S(=O)(=O)c1ccc(C)cc1,-1,-1,-2,16,-2
N#CC1=C(N)NC(SCC(=O)c2ccc(Br)cc2)=C(C#N)C12CCCCC2,8,16,6,66*,-18
COC(=O)[C@]12CCCCC=C1N(Cc1cccc3ccccc13)C(=O)[C@H](CC(=O)N1CCN(C(=O)c3ccco3)CC1)C2,/,10,/,43,/
O=C(O)C1C2CCC(C2)C1C(=O)Nc1cc(F)ccc1F (stereo not drawn),0,9,3,1,-13
CCN(CC)S(=O)(=O)c1ccc2c3c(cccc13)C(=O)N2,0,0,0,-22,-5
CC1(C(=O)Nc2cnc3ccccc3c2)CCN1Cc1ccccc1OC(F)F (stereo not drawn),/,4,/,62*,/
Cc1cc(C(=O)N/N=C/c2ccc(OC(=O)c3ccccc3Br)cc2)n[nH]1,4,13,2,54*,3
CS(=O)(=O)c1ccc(-c2sc3ccccc3c2C#CCCO)cc1,10,16,7,54*,-4
Nc1nc2c(ncn2[C@@H]2O[C@H](C(=O)NC3CCCCC3)[C@@H](O)[C@H]2O)c(=O)[nH]1,/,3,/,-12,/
CCCCNc1ccc2c(c1)OC[C@H](C)NS2(=O)=O,/,0,/,10,/
COc1ccc(CCNC(=O)CCN2C(=O)[C@@H]3Cc4ccccc4CN3C2=O)cc1OC,4,16,5,50*,-13
O=C(NCCCCc1ccccc1)c1cccc(NC(=O)C2CCC2)c1,/,5,/,13,/
Oc1nc(Nc2cccc(Cl)c2)sc1/C=C1\C=Nc2ccccc21,-1,-2,-2,54*,-7
SMILES,V1R ag counter,TAAR1 ag,OXTR agonist,TAAR1 antagonist,OXTR potentiate
O=C(Cc1ccc(Cl)cc1)NN1C(=O)c2ccccc2C1=O,1,9,0,-9,-3
O=C(NCCN1CCC(n2c(=O)[nH]c3ccccc32)CC1)c1ccccc1Cl,/,5,/,12,/
Cc1cc(NC(=O)NC(=O)c2ccccc2NC(=O)C(C)N)ccc1Oc1ncc(Br)cn1 (stereo not drawn),/,43*,/,-7,/
CC(C)(C)c1ccc(COC(=O)Nc2ccc(F)cc2)cc1,0,-1,-2,20,-3
O=C(Nc1ccccc1NC(=O)c1ccco1)c1ccccc1,0,-1,0,6,5
CC(=O)Nc1cc(-c2cccc(F)c2)cn2c(-c3ccc(F)cc3)cnc12,/,5,/,56*,/
COc1ccc(CCn2c(C)cc(C(=O)COC(=O)c3ccc(O)cc3O)c2C)cc1,/,10,/,65*,/
